Data published in article PMC10807744 (Journal of agricultural and food chemistry, 2023).

Each compound was assayed on mAb-19F2 (assay: ic-ELISA). Details: mAb-19F2, relative to buprofezin = 100%.
Type: binding, BALB/c mice
`CCOC(=O)NCCOc1ccc(Oc2ccccc2)cc1` [Fenoxycarb] showed a Cross-reactivity of less than 0.18%. `C/C(=N\C#N)N(C)Cc1ccc(Cl)nc1` [Acetamiprid] was tested, and the Cross-reactivity was less than 0.18%. `O=C(NC(=O)c1c(F)cccc1F)Nc1cc(Cl)c(OC(F)(F)C(F)C(F)(F)F)cc1Cl` (centres unmarked) [Lufenuron] gave a Cross-reactivity of less than 0.18%. `Nc1nc(N)nc(NC2CC2)n1` [Cyromazine] showed a Cross-reactivity of less than 0.18%. `CCCC/C=N/N(Cc1ccc(Cl)nc1)/C(N)=N/[N+](=O)[O-]` [Guadipyr] was tested, and the Cross-reactivity was less than 0.18%. In the case of `O=C(NC(=O)c1c(F)cccc1F)Nc1cc(Cl)c(Oc2ncc(C(F)(F)F)cc2Cl)c(Cl)c1` [Chlorfluazuron], the Cross-reactivity is reported as less than 0.18%. For `O=C(NC(=O)c1c(F)cccc1F)Nc1ccc(Cl)cc1` [Diflubenzuron], the Cross-reactivity was less than 0.18%. Compound `CN/C(=N\[N+](=O)[O-])NCc1cnc(Cl)s1` [Clothianidin] has a Cross-reactivity of less than 0.18%. With `N#CN=C1SCCN1Cc1ccc(Cl)nc1` [(E)-Thiacloprid] the Cross-reactivity was less than 0.18%. `CCN(Cc1ccc(Cl)nc1)/C(=C/[N+](=O)[O-])NC` [Nitenpyram] showed a Cross-reactivity of less than 0.18%. `O=C(NC(=O)c1ccccc1Cl)Nc1ccc(OC(F)(F)F)cc1` [Triflumuron] gave a Cross-reactivity of less than 0.18%. `CC(c1ccc(C(F)(F)F)nc1)S(C)(=O)=NC#N` (centres unmarked) [Sulfoxaflor] was tested, and the Cross-reactivity was less than 0.18%. `O=C(NC(=O)c1c(F)cccc1F)Nc1cc(Cl)c(OC(F)(F)C(F)F)c(Cl)c1` [Hexaflumuron] showed a Cross-reactivity of less than 0.18%. For `CN/C(=N/CC1CCOC1)N[N+](=O)[O-]` (centres unmarked) [Dinotefuran], the Cross-reactivity was less than 0.18%. Compound `O=[N+]([O-])/N=C1\NCCN1Cc1cnc(Cl)s1` [Imidaclothiz] has a Cross-reactivity of less than 0.18%. `CN1COCN(Cc2cnc(Cl)s2)/C1=N\[N+](=O)[O-]` [Thiamethoxam] was tested, and the Cross-reactivity was less than 0.18%. `CCc1ccc(C(=O)NN(C(=O)c2cc(C)cc(C)c2)C(C)(C)C)cc1` [Tebufenozide] was tested, and the Cross-reactivity was less than 0.18%. For `CC(C)(C)N(NC(=O)c1ccccc1)C(=O)c1ccccc1` [1,2-dibenzoyl-1-(t-butyl)hydrazine], the Cross-reactivity was less than 0.18%. Compound `O=C(NC(=O)c1ccccc1Cl)Nc1ccc(Cl)cc1` [Chlorbenzuron] has a Cross-reactivity of less than 0.18%. For `CC(C)N1C(=O)N(c2ccccc2)CS/C1=N\C(C)(C)C` [Buprofezin], the Cross-reactivity was 100%. With `CC(COc1ccc(Oc2ccccc2)cc1)Oc1ccccn1` (centres unmarked) [Pyriproxyfen] the Cross-reactivity was less than 0.18%. Compound `CCCOC1CC(C)C([N+](=O)[O-])=C2N(Cc3ccc(Cl)nc3)CCN21` (centres unmarked) [Paichongding(IPP)] has a Cross-reactivity of less than 0.18%. Work on `O=C1C=C(N(Cc2ccc(Cl)nc2)CC(F)F)CO1` [Flupyradifurone] yielded a Cross-reactivity of less than 0.18%. `Cc1cc(C)cc(C(=O)N(NC(=O)c2ccc3c(c2C)CCCO3)C(C)(C)C)c1` [Chromafenozide] was tested, and the Cross-reactivity was less than 0.18%. For `N#CCNC(=O)c1cnccc1C(F)(F)F` [Flonicamid], the Cross-reactivity was less than 0.18%. `FC(F)(F)c1ccc(OCCCOc2c(Cl)cc(OCC=C(Cl)Cl)cc2Cl)nc1` [Pyrldalyl] was tested, and the Cross-reactivity was less than 0.18%.

The compounds below were run on mAb-19F2 (assay: colloidal gold immunochromatographic assay). Details: GICA; abstract.
Type: binding, BALB/c mice
Outline: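 Colloidal gold strips were striped with […]. Tea was soaked 30 min in 50 mL boiling water, adjusted to pH 6-7, and 100 µL applied. Spikes were 2.5, 5 and 10 mg/kg. LOD was read by eye as test-line disappearance, and LOQ as IC20.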
With `CC(C)N1C(=O)N(c2ccccc2)CS/C1=N\C(C)(C)C` [Buprofezin] the “limit of quantitation (LOQ, IC20)” value was 0.0168 µg/mL.

Same assay, conditions: T/C values, buprofezin standard in 0.01 M PBS
For `CC(C)N1C(=O)N(c2ccccc2)CS/C1=N\C(C)(C)C` [Buprofezin], the “IC50 of the test strip” value was 0.2312 µg/mL.

Same assay, conditions: complete disappearance of test line visible to the naked eye
In the case of `CC(C)N1C(=O)N(c2ccccc2)CS/C1=N\C(C)(C)C` [Buprofezin], the “detection limit (LOD)” value is reported as 500 ng/mL.
